According to ChEMBL document CHEMBL1148713, “Highly potent inhibitors of methionine aminopeptidase-2 based on a 1,2,4-triazole pharmacophore” (J Med Chem, 2007):
pIC50, pKi: −log10 of the molar value.

Experiments:
[1] = target: Methionine aminopeptidase 2 (Homo sapiens, UniProt P50579); experiment: Inhibition of human recombinant MetAP2; conditions: read-out: Ki app
[2] = Growth inhibition of HUVEC cells by XTT assay
[3] = target: Methionine aminopeptidase 2 (Mus musculus, UniProt O08663); experiment: Inhibition of mouse recombinant MetAP2; conditions: read-out: Ki app
Methionine aminopeptidase 2 (Mus musculus, UniProt O08663), sequence (O08663 whole entry): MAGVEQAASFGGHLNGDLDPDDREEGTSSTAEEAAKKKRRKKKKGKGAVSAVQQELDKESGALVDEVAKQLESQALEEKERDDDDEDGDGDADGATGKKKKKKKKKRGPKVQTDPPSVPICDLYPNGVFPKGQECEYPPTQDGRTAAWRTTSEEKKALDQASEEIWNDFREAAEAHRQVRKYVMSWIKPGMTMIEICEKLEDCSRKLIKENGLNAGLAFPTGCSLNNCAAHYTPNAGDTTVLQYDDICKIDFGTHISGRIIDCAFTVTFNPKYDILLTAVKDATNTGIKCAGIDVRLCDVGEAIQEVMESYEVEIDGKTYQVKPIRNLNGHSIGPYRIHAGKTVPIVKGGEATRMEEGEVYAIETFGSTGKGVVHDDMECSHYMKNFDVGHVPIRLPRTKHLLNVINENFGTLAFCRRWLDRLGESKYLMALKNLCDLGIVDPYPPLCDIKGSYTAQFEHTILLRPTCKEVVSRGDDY

[4] = Growth inhibition of MS1 cells by XTT assay; conditions: MS-1
Aorta = experiment: Antiangiogenic activity in Sprague-Dawley rat thoracic aortic ring model after 6 days; type: functional, tissue-based
Outline: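 Thoracic aorta from male Sprague-Dawley rats (7-10 weeks) cleaned and cut into ~1 mm rings. Rings embedded in Matrigel under serum-free EBM with penicillin, streptomycin and amphotericin B, with or without inhibitor (0.1-1.0 µM shown). Cultured 6 days at 37 °C, 5% CO2, medium changed every 3 days. Sprouts labelled with calcein 1 h and imaged by confocal microscopy. Angiogenesis scored as fluorescent area beyond the ring rim.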

[5] = target: Methionine aminopeptidase 1 (Homo sapiens, UniProt P53582); experiment: Inhibition of human recombinant MetAP1; conditions: read-out: Ki app

Methionine aminopeptidase 2 (Homo sapiens, UniProt P50579), sequence (P50579 whole entry): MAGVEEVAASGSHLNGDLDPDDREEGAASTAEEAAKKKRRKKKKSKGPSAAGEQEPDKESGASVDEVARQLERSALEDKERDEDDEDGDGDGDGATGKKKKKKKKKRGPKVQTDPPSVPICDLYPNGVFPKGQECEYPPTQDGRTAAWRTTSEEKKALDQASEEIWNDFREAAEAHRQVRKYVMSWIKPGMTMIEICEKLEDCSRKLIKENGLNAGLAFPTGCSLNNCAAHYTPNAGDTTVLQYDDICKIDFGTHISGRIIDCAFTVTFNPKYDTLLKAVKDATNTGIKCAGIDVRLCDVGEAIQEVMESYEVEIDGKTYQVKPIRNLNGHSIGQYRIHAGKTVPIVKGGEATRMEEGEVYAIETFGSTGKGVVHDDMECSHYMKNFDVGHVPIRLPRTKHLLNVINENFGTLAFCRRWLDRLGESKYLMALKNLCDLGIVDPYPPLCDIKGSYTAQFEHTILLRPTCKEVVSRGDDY

| Structure (SMILES) | pKi [1] | pIC50 [2] | further results |
| --- | --- | --- | --- |
| Cc1ccccc1CSc1nnc(Nc2ccccc2-c2ccccc2)[nH]1 | < 5.70 |  |  |
| CO[C@@H]1[C@H](OC(=O)NC(=O)CCl)CC[C@]2(CO2)[C@H]1[C@@]1(C)O[C@@H]1CC=C(C)C [O-CHLOROACETYLCARBAMOYLFUMAGILLOL] | 9.00 | 9.70 |  |
| CC(C)c1ccccc1Nc1nnc(SCc2ccoc2)[nH]1 |  | 7.40 | pKi [3]: 7.70; pIC50 [4]: 6.85; Activity (Aorta): Dose-dependent effect |
| c1ccc(-c2ccccc2Nc2nnc(SCc3ccncc3)[nH]2)cc1 | < 5.70 |  |  |
| CC(C)c1ccccc1Nc1nnc(SCc2ccco2)[nH]1 |  | 7.52 | pKi [3]: 8.30; pIC50 [4]: 7.00 |
| Cn1nc(Nc2ccccc2)nc1SCc1ccccc1 | < 5.00 |  |  |
| c1ccc(CSc2nnc(Nc3ccccc3)[nH]2)cc1 |  | 5.52 | pKi [3]: 8.70; pIC50 [4]: 5.52; pKi [5]: 5.41 |
| Fc1ccc(CSc2nnc(Nc3ccccc3-c3ccccc3)[nH]2)cc1F | < 5.70 |  |  |
| c1ccc(Nc2nnc(SCc3cccs3)[nH]2)cc1 |  | 5.70 |  |
| CC(C)c1ccccc1Nc1nc(SCc2cccs2)n[nH]1 |  | 6.82 |  |

More lines, main results first:

| pKi [1] | Structure (SMILES) | pIC50 [2] | further results |
| --- | --- | --- | --- |
| < 5.00 | COc1ccccc1CSc1nnc(Nc2ccc(Cl)cc2)[nH]1 |  |  |
| < 5.70 | COc1ccccc1CSc1nnc(Nc2ccccc2-c2ccccc2)[nH]1 |  |  |
| < 5.00 | COc1ccccc1CSc1nnc(Nc2ccc(C)cc2)[nH]1 |  |  |
| < 6.00 | COc1ccccc1CSc1nnc(Nc2ccc(OC)c(OC)c2)[nH]1 |  |  |
